Assay results from different studies.
Effect on: microbial growth

Structure (SMILES)	organism	assay	test system	conditions	MIC
C[C@@H](O)[C@H]1C(=O)N2C(C(=O)O)=C(S[C@@H]3CN[C@H](C(=O)N(C)C)C3)[C@H](C)[C@H]12	Salmonella enterica	broth dilution	ENTERITIDIS	clinical isolate	≤ 0.5 µg/mL
O=C1NC(=S)N/C1=C\c1ccc(-c2ccc(N(c3ccccc3)c3ccccc3)cc2)c2ccccc12	Bacillus cereus	broth dilution	ATCC10876	–	> 1000 µg/mL
O=C(Nc1ncc([N+](=O)[O-])s1)c1cccnc1	Helicobacter pylori	broth dilution	26695	27 h	4 µM
O=C1NC(=S)S/C1=C\c1c2ccccc2c(-c2ccc(N(c3ccccc3)c3ccccc3)cc2)c2ccccc12	Bacillus cereus	broth dilution	ATCC10876	–	> 1000 µg/mL
COc1cc(-c2cc(=O)c3c(O)cc(O)cc3o2)ccc1O	Helicobacter pylori	broth dilution	–	–	3.9 µg/mL
CC1(C)S[C@@H]2[C@H](NC(=O)[C@H](N)c3ccccc3)C(=O)N2[C@H]1C(=O)O	Salmonella enterica	–	F98, TYPHIMURIUM	20 h, pH 7	2 µg/mL
O=C(O)CN1C(=O)/C(=C/c2ccc(-c3ccc(N(c4ccccc4)c4ccccc4)cc3)cc2)NC1=S	Bacillus cereus	broth dilution	ATCC10876	–	125 µg/mL
O=C(Nc1ncc([N+](=O)[O-])s1)C1CCCCC1	Helicobacter pylori	broth dilution	26695	27 h	1.2 µM
CO/N=C(\C(=O)N[C@@H]1C(=O)N2C(C(=O)O)=C(CSc3nc(=O)c(=O)[nH]n3C)CS[C@H]12)c1csc(N)n1	Salmonella enterica	–	F98, TYPHIMURIUM	20 h, pH 5.5	0.25 µg/mL
O=C(O)CN1C(=O)/C(=C/c2ccc(-c3ccc(N(c4ccccc4)c4ccccc4)cc3)c3ccccc23)SC1=S	Bacillus cereus	broth dilution	ATCC10876	–	1000 µg/mL
Cc1cc(NS(=O)(=O)c2ccc(N)cc2)no1	Salmonella enterica	–	–	20 h, pH 7.2	64 µg/mL
C=C[C@@]1(C)C=C2CC[C@@H]3[C@](C)(CCC[C@@]3(C)C(=O)O)[C@H]2CC1	Helicobacter pylori	broth dilution	–	–	31.2 µg/mL
O=C(Nc1ncc([N+](=O)[O-])s1)c1ccncc1F	Helicobacter pylori	broth dilution	26695	27 h	3.7 µM
Oc1ccc(-c2nc(-c3ccc(Oc4ccccc4)cc3)no2)cc1	Bacillus cereus	broth dilution	ATCC13061	–	2 µg/mL
